Experimental data from ChEMBL document CHEMBL1137561 (J Med Chem, 2007).

Experiments:
[1] = Cytotoxicity against MT4 cells after 4 days by MTT method; type: cell-based; details: human
Summary of the method: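 Mock-infected (noninfected) MT-4 cells, run in parallel with the antiviral test. Viable cells read by the MTT tetrazolium colorimetric method. […] Means ± SD from at least two experiments. The top concentration was limited where compounds precipitated in the culture medium.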

[2] = Selectivity index, ratio of CC50 for MT4 cells to EC50 for HIV1 NL43 infected MT4 cells; type: functional
[3] = test system: Human immunodeficiency virus 1; assay: Antiviral activity against HIV1 NL43 in MT4 cells assessed as inhibition of viral induced cytopathic effect after 5 days by MTT method; details: Human immunodeficiency virus 1, NL43, MT4, 120 h
[4] = Resistance index, Ratio of EC50 for drug-resistant HIV1 with RT IRLL98 mutation in MT4 cells to EC50 for HIV1 NL43 in MT4 cells
[5] = test system: Human immunodeficiency virus 1; assay: Antiviral activity against HIV1 with reverse transcriptase IRLL98 mutation in MT4 cells assessed as inhibition of viral induced cytopathic effect by MTT method; type: functional, organism-based; details: Human immunodeficiency virus 1, MT4
[6] = test system: Human immunodeficiency virus 1; assay: Antiviral activity against HIV1 with reverse transcriptase K103N mutation in MT4 cells assessed as inhibition of viral induced cytopathic effect by MTT method; type: functional, organism-based; details: Human immunodeficiency virus 1, MT4
Summary of the method: (§1)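 MT-4 cells infected with the HIV-1 NNRTI-resistant mutant strain. Viable cells scored at day 5 post-infection by the MTT tetrazolium colorimetric method. […] Values are means ± SD from at least two experiments.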

[7] = test system: Human immunodeficiency virus 1; assay: Antiviral activity against HIV1 with reverse transcriptase Y181C mutation in MT4 cells assessed as inhibition of viral induced cytopathic effect by MTT method; type: functional, organism-based; details: Human immunodeficiency virus 1, MT4; summary of the method: as §1
[8] = Resistance index, Ratio of EC50 for drug-resistant HIV1 with RT Y181C mutation in MT4 cells to EC50 for HIV1 NL43 in MT4 cells
[9] = test system: Human immunodeficiency virus 1; assay: Antiviral activity against HIV1 with reverse transcriptase Y188L mutation in MT4 cells assessed as inhibition of viral induced cytopathic effect by MTT method; type: functional, organism-based; details: Human immunodeficiency virus 1, MT4
Summary of the method: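 MT-4 cells infected with the HIV-1 NNRTI-resistant mutant strain. Viable cells scored at day 5 post-infection by the MTT tetrazolium colorimetric method. Values are means ± SD from at least two experiments.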

SMILES | CC50 at 96 h [1] [nM] | Ratio CC50/EC50 [2] | EC50 [3] [nM] | Ratio EC50 [4] | EC50 [5] [nM] | EC50 [6] [nM] | EC50 [7] [nM] | Ratio EC50 [8] | EC50 [9] [nM]
O=c1cc(Cc2c(F)cccc2N2CCCC2)nc(N2CCCC2)[nH]1 | > 73000 | >103 | 710 |  |  |  |  |  | 
CC1CCN(c2nc(Cc3c(F)cccc3F)cc(=O)[nH]2)CC1 | > 78000 | >2229 | 35 | 131 | 4600 | > 10000 | 1290 | 37 | > 10000
CC1CCCCN1c1nc(Cc2c(F)cccc2F)cc(=O)[nH]1 (stereo not given) | > 78000 | >729 | 107 | 28 | 3000 | > 10000 | 1140 | 11 | > 10000
Cc1c(Cc2c(F)cccc2F)nc(N(C)c2ccccc2)[nH]c1=O | > 73000 | >849 | 86 |  |  |  |  |  | 
CC1CCCN(c2nc(Cc3c(F)cccc3F)cc(=O)[nH]2)C1 (stereo not given) | > 78000 | >2437 | 32 | 56 | 1800 | > 10000 | 430 | 13 | > 10000
CC(C)N(C)c1nc(Cc2c(F)cccc2F)cc(=O)[nH]1 | 85000 | 10625 | 8 | 22 | 180 | > 10000 | 30 | 4 | > 10000
CCCN(C)c1nc(Cc2c(F)cccc2F)cc(=O)[nH]1 | 85000 | 9444 | 9 |  |  |  |  |  | 
O=C1Nc2ccc(Cl)cc2C(C#CC2CC2)(C(F)(F)F)O1 (single isomer, unassigned) [EFAVIRENZ] | > 300 |  |  |  | 80 | 90 | 6 |  | 230
Cc1c(C(C)c2ccccc2F)nc(N(C)C)[nH]c1=O (stereo not given) | 44000 | 7333 | 6 |  |  |  |  |  | 
Cc1c(Cc2c(F)cccc2F)nc(N2CCCC2)[nH]c1=O | > 82000 | >2562 | 32 |  | > 10000 | > 10000 | 5150 | 161 | > 10000
Cc1c(C(C)c2c(Cl)cccc2Cl)nc(N(C)C)[nH]c1=O (stereo not given) | 35000 | 1167 | 30 |  |  |  |  |  | 
CCCN(CCC)c1nc(Cc2c(F)cccc2F)c(C)c(=O)[nH]1 | > 74000 | >35 | 2090 |  |  |  |  |  | 
O=c1cc(Cc2c(F)cccc2F)nc(N2CCC3(CC2)OCCO3)[nH]1 | > 69000 | >31 | 2220 |  |  |  |  |  | 
O=c1cc(Cc2c(F)cccc2F)nc(N2CCCC2)[nH]1 | > 86000 | >925 | 93 |  | > 10000 | > 10000 | > 10000 |  | > 10000
CCN(CC)c1nc(Cc2c(F)cccc2F)c(C)c(=O)[nH]1 | > 81000 | >2700 | 30 |  |  |  |  |  | 
CCN(CC)c1nc(Cc2c(F)cccc2F)cc(=O)[nH]1 | > 85000 | >639 | 133 |  |  |  |  |  | 
CCCN(CCC)c1nc(Cc2c(F)cccc2F)cc(=O)[nH]1 | > 78000 | >44 | 1780 |  |  |  |  |  | 
Cc1c(Cc2c(F)cccc2F)nc(N2CCC3(CC2)OCCO3)[nH]c1=O | > 66000 | >101 | 650 |  |  |  |  |  | 
O=c1cc(Cc2c(F)cccc2F)nc(-n2cccc2)[nH]1 | > 87000 | >5 | 17300 |  |  |  |  |  | 
Cc1c(C(C)c2c(F)cccc2F)nc(N2CCCCCC2)[nH]c1=O (stereo not given) | > 72000 | >8000 | 9 |  |  |  |  |  | 
